Assays:
Assay type in all cases: ADME, organism-based
[1] = Maximum plasma concentration at a concentration of 3 mg/kg in rats, intravenously; set-up: dose 3 mg/kg, route intravenous; conditions: rat, iv
In short: (§1)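 Male Sprague–Dawley rats (300–350 g) with femoral artery cannula, dosed next day at 3 mg/kg in 0.3 mL heparinized saline via lateral tail vein. Arterial blood drawn at 0, 5, 10, 15, 30, 60, 90, 120 min, and plasma frozen at –70 °C. Gentamicin measured by fluorescence polarization immunoassay (LOD 0.30 μg/mL). Cmax is the observed value; AUC0–120 by linear trapezoidal rule. Mean ± SEM, 4–5 rats.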

[2] = Area under the curve at a concentration of 60 mg/kg perorally in rats along with control; set-up: dose 60 mg/kg, route oral; conditions: rat, in vivo, po, read-out: AUC 120 (converted)
In short: (§2)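 Cannulated male Sprague–Dawley rats (300–350 g), fasted 15 h, given 60 mg/kg by oral gavage under light O2/CO2 anaesthesia in 1 mL 5% DMSO/water at pH 8. Arterial plasma sampled 0–120 min and assayed by fluorescence polarization immunoassay. Cmax is observed; AUC0–120 is trapezoidal. F = AUCpo·dose_iv/(AUCiv·dose_po)×100, using iv 3 mg/kg. Mean ± SEM, 4–5 rats.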

[3] = Oral bioavailability in rat (dose 60 mg/kg p.o.); conditions: in vivo; in short: as §2
[4] = Area under the curve at a concentration of 3 mg/kg in rats, intravenously; set-up: dose 3 mg/kg, route intravenous; conditions: rat, in vivo, iv, read-out: AUC 120 (converted); in short: as §1
[5] = Maximum plasma concentration at a concentration of 60 mg/kg perorally in rats along with control; set-up: dose 60 mg/kg, route oral; conditions: rat, po; in short: as §2
[6] = system: Rattus norvegicus; test: Bioavailability in rat (dose 3 mg/kg i.v.); conditions: in vivo, iv

CNC(C)C1CC[C@H](N)[C@@H](OC2[C@@H](O)[C@@H](O[C@H]3OC[C@H](O)[C@@H](NC)[C@@H]3O)[C@H](N)C[C@@H]2N)O1.O=S(=O)(O)O (stereo partly drawn)
Cmax [1]: 8190 ng/mL | AUC [2]: 1180 ng·h/mL | bioavailability [3]: 1.4% | AUC [4]: 4180 ng·h/mL | Cmax [5]: 770 ng/mL | F [6]: 100%

CN[C@@H]1[C@H](O)[C@H](O[C@H]2[C@H](N)C[C@H](N)C(O[C@H]3OC(C(C)N)CC[C@@H]3N)[C@H]2O)OC[C@@H]1O.O=S(=O)(O)O (stereo partly drawn)
Cmax [1]: 8190 ng/mL | AUC [2]: 1180 ng·h/mL | bioavailability [3]: 1.4% | AUC [4]: 4180 ng·h/mL | Cmax [5]: 770 ng/mL | F [6]: 100%

CN[C@@H]1C(O)[C@H](O[C@@H]2C(O)C(O[C@H]3OC(CN)CCC3N)[C@@H](N)C[C@H]2N)OC[C@@H]1O.O=S(=O)(O)O (stereo partly drawn)
Cmax [1]: 8190 ng/mL | AUC [2]: 1180 ng·h/mL | bioavailability ([3]; read-out: Bioavailabiility): 1.4% | AUC [4]: 4180 ng·h/mL | Cmax [5]: 770 ng/mL | Bioavailabiility [6]: 100%

From ChEMBL document CHEMBL1148488, “Design, synthesis, and evaluation of a liposaccharide drug delivery agent: application to the gastrointestinal absorption of gentamicin” (J Med Chem, 2004)
